Screening data: PubChem BioAssay, several laboratories
MT1-MMP act inh = blockers of MT1-MMP proenzyme processing, primary screen, HT1080 RFP-PRO-GFP cells, GFP/RFP fluorescence; Matrix metalloproteinase-14 (Homo sapiens), P50281; GFP/RFP ratio fluorescence, overnight; percent of plate control window, DMSO zero; GFP/RFP ratio change, % at 20 µM; actives 0.061% (n = 360,000);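 active = GFP/RFP ratio change of at least 30% with cell ATP level not reduced by more than half and red fluorescence within 50% of control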
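Assay system – RFP-PRO-GFP reporter HT1080 cells · Compound dosing – single dose of 20 µM compound, 1% DMSO final · Incubation – overnight compound exposure at 37 °C · Measure – GFP/RFP fluorescence ratio · Benchmarks – DMSO wells and RFP-L50D-GFP cells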
NR3A LBD binder = binders of NR3A ligand-binding domain, primary screen, biophysical, differential scanning fluorimetry, uHTS | Tm shift relative to glycine control, % at 25 µM | NR3A LBD differential scanning fluorimetry, Tm shift; 0% = protein alone, 100% = glycine-bound protein | actives 2.5% (n = 340,000) | Glutamate receptor ionotropic, NMDA 3A (GRIN3A) ligand-binding domain;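 active = melting temperature shift of at least 10% of the positive control shift, at one fixed dose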
MPTP block = mitochondrial permeability transition pore inhibitors, primary screen, biochemical, isolated mouse mitochondria, absorbance | actives 1.4% (n = 360,000) | inhibition, % at 10 µM | AID 602449, 2012 | Ca2+ swelling absorbance, 30 min;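 active = inhibition of 50% or more, scaled per plate between neutral and stimulator controls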
SKN-1 block = suppressors of acrylamide-induced Pgst-4::GFP reporter in worms, primary screen, SKN-1 inhibitor project, whole organism, uHTS, GFP/RFP fluorescence ratio, strain VP596. C. elegans VP596 Pgst-4::GFP/RFP ratio, 24 h. inhibition, % at 21.8 µM. actives 0.49% (n = 360,000);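 active = interference check ratio from 0.5 to 1.5 plus GFP to RFP signal ratio inhibition reaching or exceeding a fixed threshold, cut at about 30% in these data, passing the limit was not always enough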
ADAM10 inh = human ADAM10 inhibitors, primary screen, biochemical, QFRET, HTS | Disintegrin and metalloproteinase domain-containing protein 10 (Homo sapiens), O14672 | recombinant ADAM10, EDANS/DABCYL FRET peptide cleavage, 3 h | inhibition, % at 7 µM | actives 0.62% (n = 370,000) | AID 720582, 2013;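 active = inhibition above a per-campaign cutoff equal to the mean of compounds falling between control-based bounds plus 3 SD, cut at about 20% in these data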
Target sequence (O14672 214-748 limits assumed): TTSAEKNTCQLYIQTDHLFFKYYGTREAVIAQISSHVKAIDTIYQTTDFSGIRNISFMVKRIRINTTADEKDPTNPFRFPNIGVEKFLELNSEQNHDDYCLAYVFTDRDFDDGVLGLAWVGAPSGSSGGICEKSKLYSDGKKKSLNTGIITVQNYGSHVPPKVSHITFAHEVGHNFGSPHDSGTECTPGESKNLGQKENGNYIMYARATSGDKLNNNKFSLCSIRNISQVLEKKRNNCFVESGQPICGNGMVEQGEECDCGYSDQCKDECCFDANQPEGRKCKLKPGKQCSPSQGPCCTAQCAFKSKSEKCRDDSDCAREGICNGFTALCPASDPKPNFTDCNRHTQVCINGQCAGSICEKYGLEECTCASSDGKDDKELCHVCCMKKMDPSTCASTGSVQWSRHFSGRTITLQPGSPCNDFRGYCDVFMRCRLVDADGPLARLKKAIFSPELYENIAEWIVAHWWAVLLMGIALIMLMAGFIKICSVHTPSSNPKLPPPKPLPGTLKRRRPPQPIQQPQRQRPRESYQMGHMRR
ADAM17 inh = ADAM17 inhibitors, primary screen, biochemical, QFRET. Disintegrin and metalloproteinase domain-containing protein 17 (Homo sapiens), P78536. recombinant ADAM17, EDANS/DABCYL FRET peptide cleavage. inhibition, % at 6.95 µM. actives 0.83% (n = 370,000). AID 720648, 2013;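 active = inhibition above the mean of compounds lying between control limits plus 3 SD, set per campaign, cut at about 8.5% in these data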
ADAM10 ctr = ADAM10 inhibitors, counter-screen for ADAM17 exosite inhibitor project, biochemical, FRET, human ADAM10. shares compounds with ADAM17 inh. recombinant ADAM10, EDANS/DABCYL FRET peptide cleavage, 3 h. inhibition, % at 6.95 µM. actives 47% (n = 2,900). AID 743256, 2014;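 active = mean inhibition over the triplicate runs exceeds the activity threshold set in the earlier primary screen, cut at about 20% in these data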
ADAM17 confirm = ADAM17 inhibitors, hit retest, confirmation, biochemical, QFRET peptide cleavage. AID 743257, 2014. inhibition, % at 6.95 µM. actives 65% (n = 2,900). recombinant ADAM17, EDANS/DABCYL QFRET peptide cleavage. shares compounds with ADAM17 inh;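 active = mean inhibition across replicates above the hit cutoff set in the primary screen, cut at about 8.5% in these data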
Large screens that a line does not name were inactive (follow-up assays come after a bar, where shown). The list is not random: actives were taken first. Their share in the collection is about 4.7%.

O=S(=O)(c1ccc(F)cc1)N(CCO)CC(O)Cn1c2ccccc2c2ccccc21 (configuration not stated)	ADAM17 inh 9.0 | ADAM10 ctr inactive | ADAM17 confirm inactive
Fc1ccc(NC(=S)NCc2ccc3c(c2)OCO3)cc1	none
Cc1cc(/C=C2/C(=N)N3C(=NC2=O)SN=C3S(C)(=O)=O)c(C)n1-c1ccccc1F	none
O=C(NC(=S)NCc1ccccc1)c1ccc(Br)cc1	none
O=C(Nc1ccccc1C(=O)O)c1cccc(NS(=O)(=O)c2ccc(Br)cc2)c1	none
O=C(COC(=O)CCSc1ccc(F)cc1)NCc1ccc(F)cc1	none
Cc1ccc(/C=C/C(=O)Nc2ccc(Oc3ccccc3)cc2)o1	ADAM17 inh 12.9 | ADAM10 ctr inactive | ADAM17 confirm 11.2
COC(=O)c1ccc(-n2c(C)cc(C(=O)COC(=O)CNS(=O)(=O)c3ccc(C)cc3)c2C)cc1	none
O=C(c1ccccc1)N1N=C(c2ccccc2)CC1c1ccccc1O (configuration not stated)	ADAM17 inh 11 | ADAM10 ctr inactive | ADAM17 confirm 10
Cc1ccccc1S(=O)(=O)N1[C@@H](c2ccc(Br)cc2)C(C(=O)O)=CC[C@H]1c1ccc(Cl)cc1	ADAM17 inh 9.3 | ADAM10 ctr inactive | ADAM17 confirm 8.7
CC(C)C[C@H](NC1(C(=O)NCCc2c[nH]c3ccccc23)CCC1)C(=O)NCCCc1ccccc1	ADAM17 inh 8.8 (no result: MT1-MMP act inh, NR3A LBD binder, MPTP block, SKN-1 block) | ADAM10 ctr inactive | ADAM17 confirm inactive
Clc1ccc(OCc2nn[nH]n2)cc1	none
Cc1cc(NC(=O)COC(=O)c2cc([N+](=O)[O-])ccc2N2CCOCC2)ccc1Br	ADAM17 inh 8.7 (no result: NR3A LBD binder) | ADAM10 ctr 45.7 | ADAM17 confirm 19.4
COc1cc(C)ccc1NC(=O)Cc1csc(NC(=O)Nc2ccccc2OC)n1	none
O=C(CSc1nnnn1C1CCCC1)Nc1ccc(F)cc1	none
Cc1ccc(C)c(SCC(=O)OC/C(O)=C(\C#N)c2nc3ccccc3[nH]2)c1	none (no result: MT1-MMP act inh)
CCOC(=O)c1cc2c(c(-c3cccc(C#Cc4ccc(OC)c(OC)c4)c3)n1)[C@@H](CCO)N(S(=O)C(C)(C)C)C2 (some centres not stated)	ADAM17 inh 8.8 (no result: NR3A LBD binder) | ADAM10 ctr inactive | ADAM17 confirm 10
COc1ccccc1NC(=O)c1nn(C)c(C(=O)Nc2ccccc2OC)c1[N+](=O)[O-]	none
COc1cccc(-c2nnc(SC(C(=O)c3c[nH]c4ccccc34)c3ccccc3)n2C)c1 (configuration not stated)	none
O=C(C[C@@H]1C/C=C\CCC(=O)OC[C@@H]2CCCN2C1=O)N[C@@H](CO)Cc1ccccc1	ADAM17 inh 8.9 | ADAM10 ctr inactive | ADAM17 confirm inactive
CCOC(=O)c1ccc(NS(=O)(=O)c2cnc[nH]2)cc1	ADAM17 inh 9.3 | ADAM10 ctr inactive | ADAM17 confirm inactive
COc1ccc(CCC(=O)NNC(=O)c2cc(Cl)ccc2OC)cc1	ADAM17 inh 8.8 | ADAM10 ctr inactive | ADAM17 confirm inactive
CCc1sc(-c2c(C#N)c(N)nc3c2CCCCCC3)cc1[N+](=O)[O-]	none
CC(C)c1ccc(C(CC(=O)c2ccc(Cl)cc2)C(=O)O)cc1 (configuration not stated)	none
Cc1cccc(-n2ncc3c(Nc4c(C)n(C)n(-c5ccccc5)c4=O)ncnc32)c1	none (no result: ADAM10 inh, ADAM17 inh)
CCC(=O)N1CCc2cc(Br)cc(S(=O)(=O)N(C)c3ccc(OC)cc3OC)c21	ADAM17 inh 10 | ADAM10 ctr inactive | ADAM17 confirm inactive
O=C(Nc1cc(Sc2nc3ccccc3s2)cc([N+](=O)[O-])c1)c1ccccc1F	none
C=CCc1cccc(/C=N/NC(=O)C(=O)Nc2ccc(C)cc2)c1O	none
C[C@@H]1O[C@@H](Oc2c(-c3ccc(O)c(O)c3)oc3cc(O)cc(O)c3c2=O)[C@H](O)[C@H](O)[C@H]1O	none
O=C(CN1CCOCC1)Nc1ccccc1F	ADAM17 inh 9.1 | ADAM10 ctr inactive | ADAM17 confirm inactive
C(=C\c1ccccc1)/CN1CCN(C(c2cccc3ccccc23)c2nnnn2Cc2ccccc2)CC1 (configuration not stated)	ADAM17 inh 12 (no result: NR3A LBD binder) | ADAM10 ctr 23 | ADAM17 confirm 9.6
Cc1cccc(C)c1NC(=O)CN(C)C(=O)c1ccc2c(=O)n3c(nc2c1)CCC3	none
COc1c(S(=O)(=O)N2CCN(c3ccc(F)cc3)CC2)ccc(Cl)c1Cl	ADAM17 inh 9.7 | ADAM10 ctr 21.9 | ADAM17 confirm 14.2
O=C(Nc1ccc(N2CCN(C(=O)c3cccs3)CC2)c(Cl)c1)c1ccco1	ADAM17 inh 9.0 | ADAM10 ctr inactive | ADAM17 confirm inactive
CCCNC(=O)c1cc2c(c(-c3cccc(-c4ccc(F)cc4)c3)n1)[C@H](CCO)N(S(=O)C(C)(C)C)C2 (some centres not stated)	ADAM17 inh 10 (no result: NR3A LBD binder) | ADAM10 ctr inactive | ADAM17 confirm 10
CCCN(CCC)CCNS(=O)(=O)c1ccc2c(c1)CCN2C(=O)C1CCC1	none
COc1ccc(NC(=O)c2cc3sccc3n2Cc2ccc(F)cc2)cc1OC	ADAM17 inh 9.8 | ADAM10 ctr inactive | ADAM17 confirm inactive
O=C1NC(Cc2ccccc2)c2nc3ccc(F)cc3c(=O)n2-c2cc(Cl)ccc21 (configuration not stated)	ADAM17 inh 12.8 (no result: MT1-MMP act inh, NR3A LBD binder, MPTP block, SKN-1 block) | ADAM10 ctr inactive | ADAM17 confirm inactive
CC1CCCN(S(=O)(=O)c2ccc(NC(=O)Cn3nnc(-c4ccccc4F)n3)cc2)C1 (configuration not stated)	NR3A LBD binder 12, ADAM17 inh 10 | ADAM10 ctr inactive | ADAM17 confirm 11
CCCNC(=O)c1ccc(N2CCC3(CC2)CC(c2cccc(Br)c2)=NO3)c(NC(=O)c2c(Cl)cccc2Cl)c1	none
COc1cc(CNCc2cccc3ccccc23)cc(OC)c1	none
